Assay [1] relates to LNCaP. The assay is described as follows: Cytotoxicity against human LnCaP cell line by MTT assay after 72 hrs. It counts as functional, cell-based. The method, boiled down:
(§1)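 MTT growth-inhibition assay in prostate cancer cells. Cells were exposed to compounds for 72 h. IC50 was taken from the dose–response data.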
A general note: Formazan colour is commonly taken as a measure of viable cells.

A further assay deals with PC-3. The experiment in a line: Cytotoxicity against human PC3 cell line by MTT assay after 72 hrs. It counts as functional, cell-based. As to conditions: PC-3, 72 h. The method, boiled down:
as §1

The test system of assay [2] is LNCaP. The experiment in a line: Induction of apoptosis in LnCaP cells assessed as PARP cleavage by Western blot analysis. As to conditions: Homo sapiens. It counts as functional, cell-based. In general terms: In western blotting, separated proteins are transferred to a membrane and probed.
Assay [3] concerns LNCaP. The experiment in a line: Inhibition in LnCaP cell line growth by ELISA apoptosis assay upto 20 uM. It counts as functional, cell-based. As to conditions: Homo sapiens. The method, boiled down:
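Apoptotic cell death in LNCaP cells measured by histone/DNA ELISA. Cells were treated for 72 h at 10 and 20 µM and compared with a control.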
In general terms: An ELISA detects its analyte on a solid surface through an enzyme-linked reagent.

Assay [4] concerns the target T1, Proteasome Macropain subunit MB1 (Homo sapiens, UniProt P28074).
T1 sequence (P28074 whole entry): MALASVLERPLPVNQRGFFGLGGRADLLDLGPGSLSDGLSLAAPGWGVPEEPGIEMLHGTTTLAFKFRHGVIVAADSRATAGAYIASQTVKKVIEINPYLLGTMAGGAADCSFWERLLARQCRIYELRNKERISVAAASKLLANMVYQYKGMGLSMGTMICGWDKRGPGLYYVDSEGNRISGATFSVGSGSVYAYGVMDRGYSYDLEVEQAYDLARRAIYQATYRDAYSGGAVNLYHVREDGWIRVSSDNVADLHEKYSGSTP
The experiment in a line: Inhibition of chymotrypsin-like activity of proteasome in intact LnCaP cells. It counts as cell-based. The method, boiled down:
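Intact LNCaP cells were treated, then whole-cell extracts were assayed for proteasome chymotrypsin-like activity. CuCl2 alone served as control. IC50 values were derived.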

Assay [5] has as its system LNCaP. The assay is described as follows: Induction of apoptosis in LnCaP cells measured by hydrogen peroxide assay. Type of assay: functional, cell-based. Particulars: Homo sapiens. A digest of the protocol:
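LNCaP cells were treated for 24 h at 4, 7 and 10 µM. H2O2 was then measured with the Amplex Red hydrogen peroxide kit at time points from 1 to 6 h. Absorbance was normalized to control.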

pIC50: −log10 of the molar value. The source made the active and inactive calls. No cut-off for these calls is given here.

As a reminder, the pIC50 is −log10 of the IC50, conventionally taken in molar units. The low end stands for a high IC50, the high end for a low IC50. Take `NC(=S)N/N=C/c1ccc2ccccc2n1`: the pIC50 was 4.80 in the assay on LNCaP [1], 4.68 in the assay on PC-3 and no more than 5.00 in assay [4]. The outcome in the assay with LNCaP [2] was Active. Also, the Activity entry with LNCaP [3] is “Dose-dependent effect”. The result in the assay with LNCaP [5] was inactive.
`O=C(N/N=C/c1ccc2ccccc2n1)c1ccccc1`: the negative-log IC50 (pIC50) in the assay on LNCaP [1] was 4.70; in the assay with PC-3, 4.60.
The like results for `O=C(N/N=C/c1ccc2ccccc2n1)c1ccccc1O` were, in that order, 4.70 and 4.51.

The record behind these values is ChEMBL document CHEMBL1137366, “Novel Schiff base copper complexes of quinoline-2 carboxaldehyde as proteasome inhibitors in human prostate cancer cells” (J Med Chem, 2006).
